From ChEMBL document CHEMBL2331185, “Structures and cytotoxic evaluation of new and known acyclic Ene-Ynes from an American Samoa Petrosia sp. Sponge” (J Nat Prod, 2013)

Legend:
[1] = Cytotoxicity against human H460 cells after 96 hrs by CellTiter-Glo luminescent assay; type: functional, cell-based; conditions: NCI-H460, 96 h
Method in brief: (§1)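 Tumour cells grown in 96-well plates without or with continuous test compound for 96 h. Growth measured by CellTiter-Glo luminescence. IC50 is the concentration inhibiting growth by 50% relative to untreated cells. Two separate replicate experiments.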

[2] = Cytotoxicity against human H522-T1 cells after 96 hrs by CellTiter-Glo luminescent assay; type: functional, cell-based; conditions: H522-T1, 96 h; method in brief: as §1
A2058 [3] = assay: Cytotoxicity against human A2058 cells after 96 hrs by CellTiter-Glo luminescent assay; type: functional, cell-based; conditions: A2058, 96 h; method in brief: as §1
A2058 [4] = assay: Selectivity index, ratio of IC50 for human IMR90 cells to IC50 for human A2058 cells; type: functional
Method in brief: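 SI calculated from the relative IC50 response of quiescent IMR-90 fibroblasts versus A2058 melanoma cells. IMR-90 IC50 comes from the 96 h low-serum quiescent assay; A2058 IC50 comes from the 96 h continuous-exposure proliferating assay. Both read by CellTiter-Glo.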

IMR-90 = assay: Cytotoxicity against human IMR90 cells after 96 hrs by CellTiter-Glo luminescent assay; type: cell-based; conditions: IMR-90, 96 h
Method in brief: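 Fibroblasts grown 4 days to confluency in MEM with 10% FBS, L-glutamine and penicillin/streptomycin. After washing, cells were held 3 more days in MEM with 0.1% FBS to reach quiescence. Compound added, then incubation 96 h at 37°C. Viability measured as cellular ATP by CellTiter-Glo.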

Compound | IC50 [1] [µM] | IC50 [2] [µM] | IC50 (A2058 [3]) [µM] | Ratio IC50 (A2058 [4]) | IC50 (IMR-90) [µM]
C#CC(O)/C=C/CCCCCCCCCC(O)CCCCCCCCCCCC(O)C#CC#CCO (stereo not drawn) | 0.8 | 1.2 | 0.8 |  | 
C#CC(O)/C=C/CCCCCCCCC/C=C\CCCCCCCCCCCC(O)C#CC#CCO (stereo not drawn) | 0.4 | 0.8 | 0.4 | 1 | 0.4
C#C[C@H](O)/C=C/CCCCCCCCCCC/C=C/C(O)CCCCCCCCC/C=C\C#CC(=O)O (stereo partly drawn) | > 10 | > 10 | 8.1 | 0 | 0.2
C#CC(O)/C=C/CCCCCCCC#C/C=C\CCCCCCCCCCCC(O)C#CC#CCO (stereo not drawn) | 1 | 0.6 | 0.4 | 0.8 | 0.3
C#CC(O)/C=C/CCCCCCCCCCCC#CCCCCCCCCCCCC(O)C#CC#CCO (stereo not drawn) | 1.2 | 2.7 | 1.3 | 1.2 | 1.6
CC[C@]1(O)C[C@@H]2CN(CCc3c([nH]c4ccccc34)[C@@](C(=O)OC)(c3cc4c(cc3OC)N(C)[C@H]3[C@@](O)(C(=O)OC)[C@H](OC(C)=O)[C@]5(CC)C=CCN6CC[C@]43[C@@H]65)C2)C1 [VINBLASTINE] | 0.002 | 0.009 | 0.004 | >250 | > 1
C#C[C@H](O)/C=C/CCCCCCCCCC#CCCCCCCCCCCCC/C=C\C#CC(=O)O | 7.3 | 8.4 | 6.4 | 0.1 | 0.4
C#C[C@H](O)/C=C/CCCCCCCC#C/C=C\CCCCCCCCCCCC/C=C\C#CC(=O)O | 3.1 | 4.6 | 3.8 | 0.1 | 0.3
C#CC(O)/C=C/CCCCCCCC#C/C=C\CCCCCCCCCCCCCC(O)C#CC#CCO (stereo not drawn) | 0.7 | 1.1 | 0.8 | 0.6 | 0.5
